Screening results: PubChem, several laboratories
Most compounds without a hit are left out; they make up all but 1.1% or so of the library.
FAS-TE inh – blocks the thioesterase domain of human fatty acid synthase; recombinant FAS-TE, OMFH fluorogenic substrate, fluorescence endpoint; P49327; inhibition, % at 15 µM; actives 0.67% (n = 360,000); AID 602261;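 active = compounds whose normalised, plate-corrected inhibition of enzyme fluorescence in the single-dose primary screen is 50% or more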;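 also: 0% = DMSO with enzyme and 100% = substrate without enzyme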
SENP1 FRET inh – SENP1 (human) catalytic domain inhibition. Q9P0U3. recombinant SENP1 catalytic domain, CyPet-SUMO1-YPet FRET cleavage. inhibition, % at 10 µM. actives 0.21% (n = 360,000). AID 624204;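 active = inhibition at least 30% at 10 µM, raw YFP signal under a set limit, fluorescence ratio 0.5 to 1.5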;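 also: 0% = enzyme with DMSO and 100% = no enzyme wells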
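Test system: hSENP1 catalytic domain, recombinant; Amount: 20 pM final SENP1 enzyme; Medium: Tris pH 8 buffer plus EDTA, NaCl, BME, BSA, NP40, catalase; Schedule: 50 min enzyme reaction, room temperature, light-protected; Technique: FRET fluorescence in CFP and YFP emission channels; Controls: no-enzyme wells low, DMSO-plus-enzyme wells high control.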
hiPSC survival – hiPSC single-cell survival enhancement | AID 602274 | survival enhancement, % at 20 µM | ATPlite luminescence; 100% = ROCK inhibitor wells, 0% = DMSO | actives 0.044% (n = 360,000); in the data active = survival enhancement above about 18%;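 also: cells exposed to compounds for 16 hours before the ATP read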
ABCB6 inh 2 – human ABCB6 transporter inhibition; actives 0.19% (n = 360,000); K562-ABCB6 porphyrin accumulation, flow cytometry, 1 h; active compounds read low; fluorescence ratio to DMSO, % at 10 µM; AID 602162;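 active = fluorescence ratio to DMSO below 75%, the collection mean minus 3 SD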;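 also: signal is porphyrin accumulated inside mitochondria; 100% equals median channel fluorescence of DMSO control wells; lower ratio means ABCB6 inhibition with less porphyrin fluorescence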
Target sequence (Q9NP58 whole entry, looked up): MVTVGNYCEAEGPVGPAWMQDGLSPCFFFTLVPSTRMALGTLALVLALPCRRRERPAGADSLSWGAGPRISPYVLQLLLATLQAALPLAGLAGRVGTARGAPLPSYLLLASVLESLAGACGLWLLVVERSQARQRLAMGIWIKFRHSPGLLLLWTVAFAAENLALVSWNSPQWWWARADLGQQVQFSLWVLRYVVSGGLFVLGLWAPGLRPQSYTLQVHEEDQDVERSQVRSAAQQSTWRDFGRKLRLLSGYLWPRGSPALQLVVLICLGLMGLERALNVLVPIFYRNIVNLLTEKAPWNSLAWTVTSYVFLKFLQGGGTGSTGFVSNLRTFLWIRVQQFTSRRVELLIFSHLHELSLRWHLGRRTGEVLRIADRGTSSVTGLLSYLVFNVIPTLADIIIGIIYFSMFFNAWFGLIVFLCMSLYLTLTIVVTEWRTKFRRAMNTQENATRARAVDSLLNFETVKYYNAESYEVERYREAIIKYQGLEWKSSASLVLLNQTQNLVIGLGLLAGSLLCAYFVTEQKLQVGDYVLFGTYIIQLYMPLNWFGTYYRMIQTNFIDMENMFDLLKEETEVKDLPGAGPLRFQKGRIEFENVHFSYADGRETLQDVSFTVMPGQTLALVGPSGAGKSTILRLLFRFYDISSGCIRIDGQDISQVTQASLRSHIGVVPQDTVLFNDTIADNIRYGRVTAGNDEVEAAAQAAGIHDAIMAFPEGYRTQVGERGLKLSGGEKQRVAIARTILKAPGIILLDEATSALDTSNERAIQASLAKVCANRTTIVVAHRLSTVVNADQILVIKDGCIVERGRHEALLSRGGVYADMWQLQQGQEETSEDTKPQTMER
FAS-TE inh conf – confirmation of human fatty acid synthase thioesterase inhibitors. AID 624325. inhibition, % at 15 µM. actives 45% (n = 2,300). shares compounds with FAS-TE inh. recombinant FAS-TE, OMFH fluorogenic substrate, fluorescence;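 active = compounds inhibiting the enzyme by at least 50% at 15 µM in any one of the replicates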;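 also: 0% = enzyme with DMSO only and 100% = wells lacking enzyme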
The depositor's hits bear a star; . = no result given.

SMILES	FAS-TE inh	SENP1 FRET inh	hiPSC survival	ABCB6 inh 2	FAS-TE inh conf
CCN1C(=O)[C@H]2[C@@H](c3ccc(-c4ccc5c(c4)OCO5)c(OC)c3)N[C@@](Cc3ccccc3)(C(=O)OC)[C@H]2C1=O	91*	2	2	98	-1
O=[N+]([O-])c1ccc(N2CCN(S(=O)(=O)c3ccccc3)CC2)cc1NCC1CCCO1 (stereo not drawn)	27	4	2	94	.
COc1ccc(S(=O)(=O)NC(C)C(=O)NCc2ccccn2)cc1Cl (stereo not drawn)	-2	1	0	89	.
Cc1ccc(S(=O)(=O)N2CCN(c3ncnc4scc(-c5ccccc5)c34)CC2)cc1	52*	2	0	92	15
O=C(NCCc1c[nH]c2ccccc12)c1ccc([N+](=O)[O-])o1	5	-19	-1	97	.
CCOc1cc(C(=O)Nc2cccc(OCC(=O)N3CCOCC3)c2)cc(OCC)c1OCC	-7	2	0	90	.
CCOC1=C2[C@@H](CN(S(=O)(=O)c3ccc(C)cc3)[C@H]2c2cccc3ccccc23)[C@H]2C(=O)N(Cc3ccccc3)C(=O)[C@H]2C1	60*	4	1	101	17
Cc1c(NS(=O)(=O)c2cc(C(=O)Nc3ccc(F)cc3Cl)ccc2Cl)c(=O)n(-c2ccccc2)n1C	-3	-1	-2	96	.
Cc1ccc(-n2[nH]c(C)c(/C=N/Nc3ccc([N+](=O)[O-])cc3[N+](=O)[O-])c2=O)cc1C	55*	3	-1	99	41*
COC(=O)c1cc(F)c(-n2cncn2)c(F)c1	-6	3	-2	99	.
O=[N+]([O-])c1ccc(S(=O)(=O)Nc2nnc(C3CCCCC3)s2)cc1	50*	0	0	91	65*
O=C(CCCN1C(=O)/C(=C/c2ccccc2Cl)SC1=S)NNC(=O)c1ccccc1	37	6	-1	99	.
O=C(COC(=O)c1cc(F)c(F)cc1Cl)NC1CCCCCC1	56*	0	11	97	68*
O=C(/C=C/c1cccs1)N1CCC2(CC1)Oc1ccc(F)cc1C(=O)C21CC(c2ccc(Cl)cc2)=NO1 (stereo not drawn)	62*	0	-4	105	-5
O=C(COC(=O)CCc1c[nH]c2ccccc12)Nc1cc([N+](=O)[O-])ccc1Cl	56*	2	-1	102	55*
O=C1OCCN1C(=O)[C@H]1[C@H](c2ccc(F)cc2)C(c2cccc(Cl)c2)=NN1c1ccccc1	59*	-26	-2	101	11
N/C(=N\OC(=O)CCCc1ccccc1)c1ccccc1	8	1	0	95	.
O=[N+]([O-])c1ccc(S(=O)(=O)N/N=C/c2ccc3c(c2)OCO3)cc1	72*	0	0	99	74*
Cc1cccn2c(=O)c(/C=C(\C#N)S(=O)(=O)c3ccccc3)c(N3CCCCC3)nc12	54*	-38	0	109	5
CC(=O)Nc1ccc(S(=O)(=O)Nc2ccc(Nc3ccccc3)cc2)cc1	10	0	-1	97	.
CCN(C[C@H]1N[C@@](CC)(C(=O)OC)[C@H]2C(=O)N(Cc3ccccc3)C(=O)[C@@H]12)C(=O)C1CCCCC1	-4	3	3	99	.
CCCC1NC(=O)c2cc3ccccc3cc2-n2c1nc1ccc(C)cc1c2=O (stereo not drawn)	27	-2	2	99	.
CCCN(C(=O)C1=COCCO1)c1c(N)n(Cc2ccccc2)c(=O)[nH]c1=O	-1	-1	-1	100	.
Cc1c(Cl)c(=O)oc2cc(OCC(=O)NCc3cccs3)ccc12	57*	-39	1	104	11
CCOc1ccc(S(=O)(=O)NC(C)C(=O)NCc2cccnc2)cc1 (stereo not drawn)	-4	0	0	98	.
SMILES	FAS-TE inh	SENP1 FRET inh	hiPSC survival	ABCB6 inh 2	FAS-TE inh conf
O=C(NNc1ccc([N+](=O)[O-])cc1)C12CC3CC(CC(C3)C1)C2	52*	0	-3	98	45
CCOC(=O)[C@]12CCC=C1N(Cc1ccco1)C(=O)[C@H](CC(=O)NCCc1ccccc1OC)C2	0	-15	0	99	.
CCN1C(=O)[C@H]2[C@@H](c3ccc(-c4ccc(F)cc4)c(OC)c3)N3CCC[C@@]3(C(=O)OC)[C@H]2C1=O	13	2	-2	93	.
O=C(COC(=O)CCc1c[nH]c2ccccc12)Nc1ccc([N+](=O)[O-])cc1	21	4	-1	101	.
COc1cccc(/C=C/C(=O)OCC(=O)c2ccc(Br)cc2)c1	0	1	0	99	.
CC(=O)N1CCN(S(=O)(=O)c2cccc(C(=O)OCc3ccc(C(C)(C)C)cc3)c2)CC1	88*	3	0	103	51*
O=C1CC(c2ccco2)CC(O)=C1C=Nc1cc(Cl)ccc1Cl (stereo not drawn)	1	3	2	99	.
CCCCCC(=O)OCc1ccc(C2=CC(=O)CC(C)(C)C2=O)cc1	64*	1	0	96	56*
O=C1C2C3C=CC(C3)C2C(=O)N1Nc1ccc([N+](=O)[O-])cc1[N+](=O)[O-] (stereo not drawn)	12	-2	0	100	.
C[C@@H]1CN([C@H](C)CO)C(=O)c2cccc(NC(=O)NC3CCCCC3)c2O[C@@H]1CN(C)C(=O)Nc1ccc(C(F)(F)F)cc1	77*	-1	0	92	70*
Cn1c(SCC(=O)N2c3ccccc3CCc3ccccc32)nnc1-c1cc2ccccc2cc1O	67*	-5	4	95	9
COc1cc(OC)c2c(-c3ccccc3)cc(=O)oc2c1C(CC(=O)N1CCN(c2ccccc2)CC1)c1ccc(N(C)C)cc1 (stereo not drawn)	70*	-5	-2	94	14
O=C(OCCN1CCN(C2=NS(=O)(=O)c3ccccc32)CC1)c1ccccc1F	2	1	0	97	.
COc1ccc([C@@H]2[C@@H]3C(=O)N(C(C)(C)C)C(=O)[C@@H]3[C@]3(CC(C)C)C(=O)N(c4cccc(Br)c4)C(=O)N23)cc1	58*	1	0	94	40
O=C(CN1CCN(Cc2cccc3ccccc23)CC1)NCCc1ccccc1	8	-3	-1	91	.
O=C(CCN1C(=O)/C(=C\c2ccccc2Cl)SC1=S)Nc1cccnc1	57*	3	0	104	54*
CC(C)(C)OC(=O)CNC(=O)c1nc[nH]c1C(=O)N1CCN(C(=O)OC(C)(C)C)CC1	-6	2	-1	103	.
Cc1ccc(SCC(=O)N(C)CC(=O)Nc2cccc(F)c2)c(C)c1	5	-1	0	104	.
O=C(Nc1ccc(Br)cc1F)c1nc[nH]c1C(=O)N1CCc2ccccc2C1	15	1	-2	100	.
COc1ccc(C(=O)NC(CC(=O)O)c2cc([N+](=O)[O-])ccc2Cl)c(SC)c1 (stereo not drawn)	50*	1	-1	97	64*
